Measurements from article PMC12370974 (Nature Communications, 2025).
Where a chain is given by its changes, count along the chain named. Peptide text beside a SMILES is read from it.

Assays:
FL PRT1^Y317A = target: T1, FL PRT1^Y317A (Arabidopsis thaliana, UniProt Q8LBL5, Y317A); assay: ITC binding of N-degron peptides to full-length PRT1 Y317A mutant; details: 25 °C, ITC buffer pH 7.5, one-site model
T1 sequence (Q8LBL5 1-410 Y317A): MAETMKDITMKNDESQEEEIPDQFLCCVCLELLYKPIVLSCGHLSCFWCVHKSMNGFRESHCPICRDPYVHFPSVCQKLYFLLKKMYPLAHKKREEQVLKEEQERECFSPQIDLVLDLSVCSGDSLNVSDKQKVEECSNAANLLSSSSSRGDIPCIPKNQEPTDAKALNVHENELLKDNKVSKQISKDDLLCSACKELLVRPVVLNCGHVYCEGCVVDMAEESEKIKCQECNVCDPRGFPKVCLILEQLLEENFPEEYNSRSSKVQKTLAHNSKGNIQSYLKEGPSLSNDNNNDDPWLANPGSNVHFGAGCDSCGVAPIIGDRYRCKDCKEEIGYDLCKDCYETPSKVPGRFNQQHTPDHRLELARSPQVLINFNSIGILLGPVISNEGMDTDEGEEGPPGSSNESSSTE
How it was run: (§1)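 Full-length PRT1 (wild type or point mutant) was expressed in E. coli BL21(DE3) with ZnSO4 and purified by Ni-NTA, TEV cleavage of the His6 tag and size exclusion into ITC buffer (50 mM Tris-HCl pH 7.5, 150 mM NaCl, 1 mM TCEP). Protein was at 45~55 μM and synthetic N-degron peptide at ~550 μM in the same buffer, with 19 injections at 25 °C. Data were fitted to a one-site model, with at least three runs.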

FL PRT1^I333A = target: T2, FL PRT1^I333A (Arabidopsis thaliana, UniProt Q8LBL5, I333A); assay: ITC binding of N-degron peptides to full-length PRT1 I333A mutant; details: 25 °C, ITC buffer pH 7.5, one-site model
T2 sequence (Q8LBL5 1-410 I333A): T1 sequence (Q8LBL5 1-410 Y317A) with A317Y, I333A
How it was run: as §1

[1] = target: RING2 domain of PRT1, wild type (Arabidopsis thaliana); assay: SEC-MALS
FL PRT1^WT = target: T3, FL PRT1^WT (Arabidopsis thaliana, UniProt Q8LBL5); assay: ITC binding of N-degron peptides to full-length PRT1 wild-type
T3 sequence (Q8LBL5 1-410): T1 sequence (Q8LBL5 1-410 Y317A) with A317Y
How it was run: as §1

[2] = target: full-length (FL) PRT1 wild-type (WT), PROTEOLYSIS1 of Arabidopsis thaliana (Arabidopsis thaliana) (UniProt Q8LBL5); assay: ITC
[3] = target: FL PRT1 I333A mutant (Arabidopsis thaliana) (UniProt Q8LBL5); assay: ITC
[4] = target: FL PRT1 Y317A mutant (Arabidopsis thaliana) (UniProt Q8LBL5); assay: ITC
PRT1^ZZ = target: T4, PRT1^ZZ (Arabidopsis thaliana, UniProt Q8LBL5); assay: ITC binding of N-degron peptide to the ZZ domain of PRT1
T4 sequence (Q8LBL5 308-365): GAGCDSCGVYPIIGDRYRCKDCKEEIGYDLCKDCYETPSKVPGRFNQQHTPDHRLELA
How it was run: as §1, with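 “The” for “Full-length”, “truncation” for “(wild type or point mutant)”, “as a bRIP-tag fusion” for “BL21(DE3) with ZnSO4”, “Blue affinity chromatography” for “TEV cleavage of the His6 tag”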

[5] = target: T5, ZZ domain-deleted RING domains (RING1 + RING2) of PRT1 (Arabidopsis thaliana, UniProt Q8LBL5); assay: ITC binding of N-degron peptide to ZZ domain-deleted PRT1; details: 25 °C, ITC buffer pH 7.5, RIP-RING (1-273)
T5 sequence (Q8LBL5 1-273): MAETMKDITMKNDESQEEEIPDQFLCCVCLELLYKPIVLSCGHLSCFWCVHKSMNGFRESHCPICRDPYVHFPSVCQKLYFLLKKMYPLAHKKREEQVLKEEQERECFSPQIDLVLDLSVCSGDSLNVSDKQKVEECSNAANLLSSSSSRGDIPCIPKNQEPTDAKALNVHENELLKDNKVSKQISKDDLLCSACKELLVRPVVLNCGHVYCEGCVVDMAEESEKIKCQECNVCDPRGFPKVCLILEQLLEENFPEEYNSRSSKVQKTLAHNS
How it was run: as §1, with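 “The” for “Full-length”, “truncation” for “(wild type or point mutant)”, “as a bRIP-tag fusion” for “BL21(DE3) with ZnSO4”, “Blue affinity chromatography” for “TEV cleavage of the His6 tag”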

FL PRT1^Y317A/I333A = target: T6, FL PRT1^Y317A/I333A (Arabidopsis thaliana, UniProt Q8LBL5, I333A/Y317A); assay: ITC binding of N-degron peptide to full-length PRT1 Y317A/I333A double mutant; details: 25 °C, ITC buffer pH 7.5, FL PRT1 Y317A/I333A double mutation
T6 sequence (Q8LBL5 1-410 Y317A/I333A): T1 sequence (Q8LBL5 1-410 Y317A) with I333A
How it was run: as §1

For `C[C@H](NC(=O)[C@H](CCCCN)NC(=O)[C@@H](N)Cc1ccc(O)cc1)C(=O)O` [YKA] (H-Tyr-Lys-Ala-OH), the “dissociation constant (KD), binding affinity” value (shortened to “dissociation constant (KD)”) (FL PRT1^Y317A) was “not bound” and the “dissociation constant (KD)” value (FL PRT1^I333A) was “not bound”.

Work on “RING2 domain of PRT1, wild type (domain or fragment)” yielded a stoichiometry N [1] of 2.

Work on `C[C@H](NC(=O)[C@H](C)NC(=O)[C@@H](N)Cc1c[nH]c2ccccc12)C(=O)O` [WAA] (H-Trp-Ala-Ala-OH) yielded a Kd (FL PRT1^WT) of 2.85 ± 0.164 µM.

YAA peptide showed a Kd [2] of 23.3 µM.

With Tyr N-degron peptide (Tyr-Lys-Phe) the Kd [3] was 13.7 µM and the Kd [4] was 41.3 µM.

`NCCCC[C@H](NC(=O)[C@@H](N)Cc1ccc(O)cc1)C(=O)N[C@@H](Cc1ccccc1)C(=O)O` [YKF, Tyr-Lys-Phe] (H-Tyr-Lys-Phe-OH) was tested, and the Kd (PRT1^ZZ) was 10.1 µM, the “binding affinity (KD)” value [5] was “no binding affinity was detected” and the “dissociation constant (KD)” value (FL PRT1^Y317A/I333A) was “considerably low affinity”.

`C[C@H](NC(=O)[C@H](C)NC(=O)[C@@H](N)Cc1ccccc1)C(=O)O` [FAA] (H-Phe-Ala-Ala-OH) showed a Kd (FL PRT1^WT) of 5.45 ± 0.212 µM.
